Test results reported in publication PMC6447837 (Cancer Science, 2019).

What was measured:
[1] = test system: Aspc‐1 cells; assay: Annexin V/PI apoptosis assay; assay type: cell-based, human; conditions: 24 hours
How it was run: (§1)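 Cells were treated with a range of concentrations for 24 hours, washed with PBS, then stained with annexin V‑FITC and propidium iodide for 15 minutes in the dark. […] Early (annexin V) and late (PI) apoptotic cells are reported as percentages, mean of n = 3 with SD.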

[2] = test system: Bxpc‐3 cells; assay: Annexin V/PI apoptosis assay; assay type: cell-based, human; conditions: 24 hours
How it was run: as §1

[3] = test system: FOSL1; assay: Western blot, FOSL1 expression in intact cells; assay type: cell-based, human; conditions: 10 PDAC cell lines, 12 hours
[4] = test system: STAT3; assay: Western blot, STAT3 phosphorylation; assay type: cell-based, human; conditions: Aspc‐1 and Bxpc‐3 cells, 12 hours
How it was run: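 Aspc-1 and Bxpc-3 cells were grown overnight in complete medium and treated with test compound for 12 h. Cells were lysed in RIPA buffer and protein was quantified. Lysates were run on SDS-PAGE and transferred to PVDF, then blocked 2 h in TBS-T with 5% non-fat milk. Blots were probed for pAKT Ser473, pERK Thr202/Tyr204, pSTAT3 Tyr705, the matching total proteins and β-actin. Detection was by enhanced chemiluminescence.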

[5] = test system: Aspc‐1 xenograft; assay: Subcutaneous xenograft model; assay type: in vivo, NOD‐SCID mice; conditions: Aspc‐1 model; LY‐1816 20 or 40 mg/kg/d p.o.; dasatinib 40 mg/kg/d p.o.; gemcitabine 80 mg/kg once a week
How it was run: (§2)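 Female NOD‑SCID mice bearing s.c. right‑flank tumors (5 × 10⁶–1 × 10⁷ cells injected) were randomized at 100–200 mm³ (6–7 per group). They received test compound in 25% PEG400/5% DMSO/water by oral gavage once daily for 18 days, or vehicle. Tumors were measured by caliper every 3 days, with volume = length × width² × 0.5.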

[6] = test system: Bxpc‐3 xenograft; assay: Subcutaneous xenograft model; assay type: in vivo, NOD‐SCID mice; conditions: Bxpc‐3 model; LY‐1816 20 or 40 mg/kg/d p.o.; dasatinib 40 mg/kg/d p.o.; gemcitabine 80 mg/kg once a week
How it was run: as §2

[7] = test system: STAT3; assay: Immunohistochemistry of xenograft tumor tissues; assay type: in vivo, NOD‐SCID mice; conditions: Aspc‐1 and Bxpc‐3 models; LY‐1816 and dasatinib 40 mg/kg/d p.o., gemcitabine 80 mg/kg/wk; IHC
How it was run: (§3)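 Six-week-old female NOD-SCID mice received 5 × 10⁶ to 1 × 10⁷ cells s.c. in the right flank. Treatment began at about 200 mm³. Test compound (40 mg/kg/d) was given once daily by oral gavage in 25% PEG400 plus 5% DMSO in water. Tumors were resected at the end of dosing. Frozen sections were immunostained and imaged by light microscopy.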

[8] = test system: FOSL1; assay: Immunohistochemistry of xenograft tumor tissues; assay type: in vivo, NOD‐SCID mice; conditions: Aspc‐1 and Bxpc‐3 models; LY‐1816 and dasatinib 40 mg/kg/d p.o., gemcitabine 80 mg/kg/wk; IHC
How it was run: as §3

[9] = test system: Aspc‐1 cells; assay: Transwell invasion assay; assay type: cell-based, human
How it was run: (§4)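 Inserts were precoated with polymerized collagen type I. Cells were seeded on the insert bottom in serum‑free medium with serial dilutions of test compound or vehicle, with 10% FBS medium in the lower chamber. After one day, cells were stained with calcein‑AM and optical sections taken at 10‑μm intervals. Invasion was scored as cells moving >20 μm into collagen; n = 3, mean with SD.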

[10] = test system: Bxpc‐3 cells; assay: Transwell invasion assay; assay type: cell-based, human
How it was run: as §4

[11] = biological target: Src (Homo sapiens, UniProt P12931); assay type: cell-based; conditions: 10 PDAC cell lines; 12 hours; western blot
Chain of Src (Homo sapiens, UniProt P12931) (P12931 whole entry): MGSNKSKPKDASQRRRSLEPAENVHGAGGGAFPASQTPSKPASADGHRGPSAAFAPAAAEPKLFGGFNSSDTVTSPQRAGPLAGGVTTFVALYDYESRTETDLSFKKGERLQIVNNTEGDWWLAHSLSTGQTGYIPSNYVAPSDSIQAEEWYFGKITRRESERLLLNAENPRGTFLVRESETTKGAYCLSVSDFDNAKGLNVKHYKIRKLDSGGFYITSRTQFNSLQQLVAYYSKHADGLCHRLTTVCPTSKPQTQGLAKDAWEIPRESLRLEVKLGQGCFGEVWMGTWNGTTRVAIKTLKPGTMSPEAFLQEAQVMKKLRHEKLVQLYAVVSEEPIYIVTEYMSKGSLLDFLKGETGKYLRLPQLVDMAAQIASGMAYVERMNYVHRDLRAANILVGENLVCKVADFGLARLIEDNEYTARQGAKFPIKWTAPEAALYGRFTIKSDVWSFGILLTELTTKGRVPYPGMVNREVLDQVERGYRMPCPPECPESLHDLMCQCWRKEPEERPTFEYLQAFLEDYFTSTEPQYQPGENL

[12] = test system: Src; assay: Immunohistochemistry of xenograft tumor tissues; assay type: in vivo, NOD‐SCID mice; conditions: Aspc‐1 and Bxpc‐3 models; LY‐1816 and dasatinib 40 mg/kg/d p.o., gemcitabine 80 mg/kg/wk; IHC
[13] = test system: cleaved caspase‐3; assay: Immunohistochemistry of xenograft tumor tissues; assay type: in vivo, NOD‐SCID mice; conditions: xenograft models; LY‐1816 40 mg/kg/d p.o., gemcitabine 80 mg/kg/wk; IHC
How it was run: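 Aspc‑1 or Bxpc‑3 s.c. tumors in NOD‑SCID mice were dosed p.o. daily from about 200 mm³, with vehicle controls. At study end, tumors were resected. Frozen sections were immunostained and imaged by light microscopy, and cleaved caspase‑3‑positive cells were counted.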

[14] = test system: Aspc‐1 cells; assay: Wound healing assay; assay type: cell-based, human; conditions: 18 hours
[15] = test system: Bxpc‐3 cells; assay: Wound healing assay; assay type: cell-based, human; conditions: 18 hours

SMILES	apoptosis (annexin V and PI‐positive populations) [1]	apoptosis (annexin V and PI‐positive populations) [2]	FOSL1 expression [3]	phosphorylation of STAT3 [4]	antitumor activity [5]	antitumor activity [6]	phosphorylation of STAT3 in tumor tissues [7]	expression of FOSL1 in tumor tissues [8]	cell invasion [9]	cell invasion [10]	phosphorylation of Src [11]	phosphorylation of Src in tumor tissues [12]	cleaved caspase‐3 stain in tumor tissues [13]	cell migration [14]	cell migration [15]
Cc1nc(Nc2ncc(C(=O)Nc3c(C)cccc3Cl)s2)cc(N2CCN(CCO)CC2)n1 [dasatinib]	also could induce apoptosis	also could induce apoptosis	slight influence on FOSL1 expression	very weak or no impact on the phosphorylation of STAT3	also showed antitumor activities	also showed antitumor activities	very weak or no influence on the phosphorylation of STAT3 or the expression of FOSL1	very weak or no influence on the phosphorylation of STAT3 or the expression of FOSL1	poor ability to block cell invasion	poor ability to block cell invasion	–	–	–	–	–
Nc1ccn([C@@H]2O[C@H](CO)[C@@H](O)C2(F)F)c(=O)n1 [gemcitabine, reference compound]	also could induce apoptosis	also could induce apoptosis	little inhibitory effect against Src and FOSL1 expression	–	also showed antitumor activities	also showed antitumor activities	did not evidently inhibit the activities of Src or STAT3, nor FOSL1 expression	did not evidently inhibit the activities of Src or STAT3, nor FOSL1 expression	poor ability to block cell invasion	poor ability to block cell invasion	little inhibitory effect against Src and FOSL1 expression	did not evidently inhibit the activities of Src or STAT3, nor FOSL1 expression	increase in the number of cleaved caspase‐3‐positive cells	very weak activity in blocking cell migration	very weak activity in blocking cell migration
